Measured values published in ChEMBL document CHEMBL4371075, “α-Amino Diphenyl Phosphonates as Novel Inhibitors of Escherichia coli ClpP Protease” (J Med Chem, 2019).
Active and inactive are the calls of the source. The calls are words filed in the database; no cut-off is given here.

How the values were obtained:
[1] = target: ATP-dependent Clp protease proteolytic subunit (Escherichia coli (strain K12), UniProt P0A6G7); assay: Inhibition of Escherichia coli C-terminal His6-tagged ClpP expressed Escherichia coli SG1146a using Suc-LY-AMC as substrate preincubated for 10 mins followed by substrate addition and measured over 1 hr by fluorescence assay
In short: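 ClpP at 625 nM with compound serial dilutions (1:3 or 1:2) in 100 mM NaCl, 100 mM Hepes pH 7.5, 0.05% Brij 35, preincubated 10 min at 30 °C. Suc-LY-AMC added (75 µM), fluorescence (ex 350/em 435 nm) tracked 1 h at 30 °C against DMSO vehicle (2% v/v).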

[2] = target: ATP-dependent Clp protease proteolytic subunit (Escherichia coli (strain K12)) (UniProt P0A6G7); assay: Inhibition of Escherichia coli C-terminal His6-tagged ClpP expressed Escherichia coli SG1146a at 200 uM using Suc-LY-AMC as substrate preincubated for 10 mins followed by substrate addition and measured over 1 hr by fluorescence assay relative to control
In short: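 E. coli ClpP (625 nM) in 100 mM NaCl, 100 mM Hepes pH 7.5, 0.05% Brij 35, preincubated with compound (200 µM final, triplicates) 10 min at 30 °C. Suc-LY-AMC added (75 µM), fluorescence (ex 350/em 435 nm) followed over 1 h at 30 °C. Inhibition relative to 2% DMSO vehicle; Z-LY-CMK (200 µM) positive control; plates valid at Z' > 0.6.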

HeLa = assay: Cytotoxicity against human HeLa cells after 48 hrs by CellTiter-Glo assay; format: cell-based
In short: (§1)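 Human cells seeded (2000 cells/well; A549 500 cells/well), 24 h at 37 °C, 5% CO2, then compounds added (final DMSO 1%), 1:3 dilution series from 100 µM, 48 h exposure. ATP read by CellTiter-Glo luminescence relative to DMSO-treated cells; DMSO (1%) negative and valinomycin (10 µM) positive controls; plates accepted at Z' > 0.5.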

HepG2 = assay: Cytotoxicity against human HepG2 cells after 48 hrs by CellTiter-Glo assay; format: cell-based; settings: HepG2, 48 h; in short: as §1
A549 = assay: Cytotoxicity against human A549 cells after 48 hrs by CellTiter-Glo assay; format: cell-based; settings: A549, 48 h; in short: as §1
alpha-chymotrypsin = alpha-chymotrypsin (Bos taurus, UniProt P00766); assay: Inhibition of bovine alpha-chymotrypsin assessed as residual activity at 200 uM relative to control; settings: cattle, read-out: Activity
In short: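 Bovine α-chymotrypsin (40 nM) with compound at 200 µM and Suc-LY-AMC (100 µM) in 150 mM NaCl, 10 mM CaCl2, 50 mM Tris-HCl, 0.05% Brij 35. AMC fluorescence read-out; residual activity relative to control without compound.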

[3] = system: Escherichia coli ClpP (C-terminal His6-tagged); assay: Selectivity index, ratio of EC50 for human A549 cells to IC50 for Escherichia coli C-terminal His6-tagged ClpP expressed Escherichia coli SG1146a; format: toxicity; settings: read-out: Selectivity Index
[4] = target: ATP-dependent Clp protease proteolytic subunit (Escherichia coli (strain K12)) (UniProt P0A6G7); assay: Reversible binding affinity to Escherichia coli C-terminal His6-tagged ClpP expressed Escherichia coli SG1146a up to 320 uM measured after cessation of compound treatment by SPR analysis
In short: (§2)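 His-tagged E. coli ClpP amine-coupled to chip (80 µg/mL in 10 mM sodium acetate pH 4). Running buffer 150 mM NaCl, 10 mM Hepes, 3 mM EDTA, 0.05% Tween-20, 3.2% DMSO; 20 µL/min, 6 min injection, up to 300 s dissociation; 2.5–320 µM range. Reference-channel subtracted, DMSO/bulk-shift corrected; return to baseline after injection end judged.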

Escherichia coli [5] = assay: Growth inhibition of wild-type Escherichia coli BW25113 at 100 uM measured at 1 hr time interval for 15 to 24 hrs; format: functional, organism-based
In short: (§3)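 E. coli BW25-113 and isogenic ΔclpP JW0427-1, grown overnight in MHB, diluted 1:100 in M9 + 10 mM glucose to OD600 ~0.3; assayed at OD600 0.1 with compound 100 µM, with or without DPTA NONOate (2 mM) for NO stress. 37 °C, 500 rpm; OD600 hourly for 15 or 24 h; mean of three independent experiments ± standard deviation.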

Escherichia coli [6] = assay: Growth inhibition of wild-type Escherichia coli BW25113 at 100 uM under nitric oxide stress condition measured at 1 hr time interval for 15 to 24 hrs in presence of DPTA NONOate; format: functional, organism-based; in short: as §3
Escherichia coli [7] = assay: Growth inhibition of ClpP-deficient Escherichia coli JW0427-1 at 100 uM measured at 1 hr time interval for 15 to 24 hrs; format: functional, organism-based; in short: as §3
Escherichia coli [8] = assay: Growth inhibition of ClpP-deficient Escherichia coli JW0427-1 at 100 uM under nitric oxide stress condition measured at 1 hr time interval for 15 to 24 hrs in presence of DPTA NONOate; format: functional, organism-based; in short: as §3
[9] = target: ATP-dependent Clp protease proteolytic subunit (Escherichia coli (strain K12)) (UniProt P0A6G7); assay: Reversible binding affinity to Escherichia coli C-terminal His6-tagged ClpP expressed Escherichia coli SG1146a up to 80 uM measured after cessation of compound treatment by SPR analysis; in short: as §2
Escherichia coli [10] = assay: Growth inhibition of tolC-deficient Escherichia coli JW5503 at 100 uM measured after 24 hrs relative to control; format: functional; settings: JW5503, 24 h, read-out: GI
In short: (§4)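 Single colony in saline, adjusted in MHB; final inoculum 5x10^5 CFU/mL, compound 100 µM in triplicate, 2% DMSO and ciprofloxacin controls. 37 °C, 500 rpm shaking; OD600 at time 0 and later time points to quantify growth.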

Escherichia coli [11] = assay: Growth inhibition of wild-type Escherichia coli BW25113 at 50 uM measured after 24 hrs in presence of efflux pump substrate PAbetaN relative to control; format: functional; settings: BW25113, 24 h, read-out: GI
In short: (§5)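 E. coli BW25-113 wild type or ΔclpP JW0427-1 grown with compound (50 µM) plus efflux pump substrate PAβN (25 µg/ml); growth inhibition read as OD600 at 24 h, 37 °C with shaking.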

Escherichia coli [12] = assay: Growth inhibition of ClpP-deficient Escherichia coli JW0427-1 at 50 uM measured after 24 hrs in presence of efflux pump substrate PAbetaN relative to control; format: functional; settings: JW0427-1, 24 h, read-out: GI; in short: as §5
Staphylococcus aureus = assay: Growth inhibition of Staphylococcus aureus ATCC 29213 at 100 uM measured after 24 hrs relative to control; format: functional; settings: ATCC 29213, 24 h, read-out: GI; in short: as §4

Sequence of ATP-dependent Clp protease proteolytic subunit (P0A6G7 whole entry): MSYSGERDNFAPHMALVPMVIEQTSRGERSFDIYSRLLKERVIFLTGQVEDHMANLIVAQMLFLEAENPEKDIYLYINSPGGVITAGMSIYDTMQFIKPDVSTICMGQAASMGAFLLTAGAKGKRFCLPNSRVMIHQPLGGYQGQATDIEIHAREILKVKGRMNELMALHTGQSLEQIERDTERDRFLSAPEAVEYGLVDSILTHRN
Sequence of ATP-dependent Clp protease proteolytic subunit (Escherichia coli (strain K12)) (P0A6G7 whole entry): as above

Row | SMILES | IC50 [1] [µM] | inhibition [2] [%] | EC50 (HeLa) [µM] | EC50 (HepG2) [µM] | EC50 (A549) [µM] | activity at 200 µM (alpha-chymotrypsin) [%] | selectivity ratio [3] | Activity [4] | growth inhibition (GI) (Escherichia coli [5]) | growth inhibition (GI) (Escherichia coli [6]) | growth inhibition (GI) (Escherichia coli [7]) | growth inhibition (GI) (Escherichia coli [8]) | Activity [9] | inhibition of growth at 100 µM (Escherichia coli [10]) [%] | inhibition of growth at 50 µM (Escherichia coli [11]) [%] | inhibition of growth at 50 µM (Escherichia coli [12]) [%] | inhibition of growth at 100 µM (Staphylococcus aureus) [%]
1 | C[C@H](NC(=O)[C@H](CO)NC(=O)c1cccs1)C(=O)NC(Cc1ccc(NC(=N)N)cc1)P(=O)(Oc1ccccc1)Oc1ccccc1 (some centres undefined) | 49.5 | 90 | ≥ 100 | ≥ 100 | ≥ 100 | ≥ 100 |  |  |  |  |  |  |  |  |  |  | 
2 | O=C(NC(c1ccc(NC(=O)C(F)(F)F)cc1)P(=O)(Oc1ccccc1)Oc1ccccc1)OCc1ccc2c(c1)OCO2 (centres undefined) | 8.2 | 93 | ≥ 100 | ≥ 100 | 41.5 | 46 | < 10 | Active |  |  |  |  |  |  |  |  | 
3 | COc1cccc(C(NC(=O)OCc2ccccc2)P(=O)(Oc2ccccc2)Oc2ccccc2)n1 (centres undefined) | 38 | 100 | ≥ 100 | ≥ 100 | ≥ 100 | ≥ 100 |  |  |  |  |  |  |  |  |  |  | 
4 | Nc1cccc(C(NC(=O)OCc2ccccc2)P(=O)(Oc2ccccc2)Oc2ccccc2)c1 (centres undefined) | 0.5 | 100 | ≥ 100 | 23.8 | 27.5 | 17.9 |  | Active | inactive | Active | inactive | inactive |  |  |  |  | 
5 | O=C(NC(c1ccc(N2CCNCC2)cc1)P(=O)(Oc1ccccc1)Oc1ccccc1)OCc1ccccc1 (centres undefined) | 0.6 | 100 | 8.6 | 1.1 | 0.4 | ≥ 100 |  |  |  |  |  |  | Active | 69.9 |  |  | 
6 | COC(=O)NC(c1ccc(C(=N)N)cc1)P(=O)(Oc1ccccc1)Oc1ccccc1 (centres undefined) | 48.1 | 93 | ≥ 100 | ≥ 100 | ≥ 100 | ≥ 100 |  |  |  |  |  |  |  |  |  |  | 
7 | O=C(NC(CCc1ccc([N+](=O)[O-])cc1)P(=O)(Oc1ccccc1)Oc1ccccc1)OCc1ccccc1 (centres undefined) | 13.1 | 100 | ≥ 100 | ≥ 100 | ≥ 100 | ≥ 100 |  |  |  |  |  |  |  |  |  |  | 
8 | O=C(NC(c1c[nH]c2ccc(Cl)cc12)P(=O)(Oc1ccccc1)Oc1ccccc1)OCc1ccccc1 (centres undefined) | 100 | 88 | 19.9 | 10.5 | 5.9 | ≥ 100 |  |  |  |  |  |  |  |  |  |  | 
9 | CN(C)c1ccc(C(NC(=O)OCc2ccccc2)P(=O)(Oc2ccccc2)Oc2ccccc2)cc1 (centres undefined) | 0.6 | 100 | ≥ 100 | 28.4 | 65.6 | ≥ 100 |  | Active |  |  |  |  |  |  |  |  | 
10 | Nc1ccc(C(NC(=O)OCc2ccccc2)P(=O)(Oc2ccccc2)Oc2ccccc2)cc1 (centres undefined) | 39.8 | 96 | ≥ 100 | ≥ 100 | 57.8 | ≥ 100 | < 10 |  |  |  |  |  |  |  |  |  | 
11 | O=C(NC(Cc1ccc(C(F)(F)F)cc1)P(=O)(Oc1ccccc1)Oc1ccccc1)OCc1ccccc1 (centres undefined) | 14.2 | 100 | ≥ 100 | ≥ 100 | ≥ 100 | 93.9 |  |  |  |  |  |  |  |  |  |  | 
12 | N=C(N)c1ccc2cc(C(NC(=O)OCc3ccccc3)P(=O)(Oc3ccccc3)Oc3ccccc3)ccc2c1 (centres undefined) | 79.7 | 81 | 19.9 | 28.3 | 25.6 | ≥ 100 |  |  |  |  |  |  |  | 98.9 | 98.5 | 99.4 | 
13 | N=C(N)N1CC(C(NC(=O)OCc2ccccc2)P(=O)(Oc2ccccc2)Oc2ccccc2)C1 (centres undefined) | 71.3 | 100 | ≥ 100 | ≥ 100 | ≥ 100 | ≥ 100 |  |  |  |  |  |  |  | 99 |  |  | 99.9
